Data set [1] relates to BaF3. As to the kind of experiment: Antiproliferative activity against mouse BaF3 cells transfected with FLT3 ITD mutant harboring DFREYE sequence from MOLM-13 cells assessed as cell growth inhibition incubated for 72 hrs by CCK-8 assay. Type of data set: functional. An outline of the steps: (§1)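 Kinase-transformed isogenic BaF3 lines grown in RPMI 1640 with 10% FBS, 2% L-glutamine and pen/strep at 37 °C, 5% CO2. Seeded at 1500-3000 cells/well and treated with a compound concentration series for 72 h. Viability read by CCK8 absorbance at 450 nm.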
(Tetrazolium dyes change colour on reduction, which living cells bring about.)

The subject of data set [2] is BaF3. Nature of the data set: Antiproliferative activity against mouse BaF3 cells transfected with FLT3 ITD D835del mutant assessed as cell growth inhibition incubated for 72 hrs by CCK-8 assay. Type of data set: functional. The method, boiled down: as §1
The nature of data set [3]: Cytotoxicity against human PBMC cells assessed as reduction in cell viability at 5 uM. The class given is toxicity, cell-based.
In data set [4] the target is Macrophage colony-stimulating factor 1 receptor (Homo sapiens, UniProt P07333). Nature of the data set: Inhibition of CSF1R (unknown origin) assessed as residual activity at 1 uM preincubated for 60 mins followed by ATP addition and measured after 1 hr by ADP-Glo assay relative to control. The conditions noted are these: time 2.0 hrs. Background: In ADP-Glo the light output rises with the ADP produced.
Macrophage colony-stimulating factor 1 receptor, sequence (P07333 whole entry): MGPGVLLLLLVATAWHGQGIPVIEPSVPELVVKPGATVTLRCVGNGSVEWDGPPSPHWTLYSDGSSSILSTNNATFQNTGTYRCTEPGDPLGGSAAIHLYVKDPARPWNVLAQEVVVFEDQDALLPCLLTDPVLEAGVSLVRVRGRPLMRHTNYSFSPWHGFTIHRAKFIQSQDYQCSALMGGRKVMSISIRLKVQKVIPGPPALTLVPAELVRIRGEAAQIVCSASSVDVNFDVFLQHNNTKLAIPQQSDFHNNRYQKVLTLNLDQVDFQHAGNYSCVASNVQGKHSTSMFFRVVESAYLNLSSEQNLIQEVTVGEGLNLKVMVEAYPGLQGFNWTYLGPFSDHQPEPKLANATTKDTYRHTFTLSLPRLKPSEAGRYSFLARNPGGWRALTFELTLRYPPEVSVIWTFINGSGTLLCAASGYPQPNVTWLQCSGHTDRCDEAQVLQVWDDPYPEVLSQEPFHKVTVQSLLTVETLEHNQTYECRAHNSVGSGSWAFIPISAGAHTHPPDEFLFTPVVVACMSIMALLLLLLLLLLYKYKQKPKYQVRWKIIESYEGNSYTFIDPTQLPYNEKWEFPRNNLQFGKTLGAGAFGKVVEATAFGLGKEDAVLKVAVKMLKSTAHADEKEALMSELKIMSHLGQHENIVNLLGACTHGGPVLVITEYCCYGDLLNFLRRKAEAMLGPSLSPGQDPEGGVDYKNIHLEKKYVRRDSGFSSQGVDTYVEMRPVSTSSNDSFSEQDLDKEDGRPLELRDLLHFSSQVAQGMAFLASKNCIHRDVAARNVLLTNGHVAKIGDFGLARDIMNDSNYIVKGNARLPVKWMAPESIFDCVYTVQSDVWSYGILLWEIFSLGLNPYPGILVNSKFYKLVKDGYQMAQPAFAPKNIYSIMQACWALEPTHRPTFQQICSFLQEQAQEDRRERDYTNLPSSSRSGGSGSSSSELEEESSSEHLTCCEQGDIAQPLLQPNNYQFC

The target of data set [5] is T1, Signal transducer and activator of transcription 5A (Homo sapiens) (UniProt P42229).
T1 sequence (whole entry): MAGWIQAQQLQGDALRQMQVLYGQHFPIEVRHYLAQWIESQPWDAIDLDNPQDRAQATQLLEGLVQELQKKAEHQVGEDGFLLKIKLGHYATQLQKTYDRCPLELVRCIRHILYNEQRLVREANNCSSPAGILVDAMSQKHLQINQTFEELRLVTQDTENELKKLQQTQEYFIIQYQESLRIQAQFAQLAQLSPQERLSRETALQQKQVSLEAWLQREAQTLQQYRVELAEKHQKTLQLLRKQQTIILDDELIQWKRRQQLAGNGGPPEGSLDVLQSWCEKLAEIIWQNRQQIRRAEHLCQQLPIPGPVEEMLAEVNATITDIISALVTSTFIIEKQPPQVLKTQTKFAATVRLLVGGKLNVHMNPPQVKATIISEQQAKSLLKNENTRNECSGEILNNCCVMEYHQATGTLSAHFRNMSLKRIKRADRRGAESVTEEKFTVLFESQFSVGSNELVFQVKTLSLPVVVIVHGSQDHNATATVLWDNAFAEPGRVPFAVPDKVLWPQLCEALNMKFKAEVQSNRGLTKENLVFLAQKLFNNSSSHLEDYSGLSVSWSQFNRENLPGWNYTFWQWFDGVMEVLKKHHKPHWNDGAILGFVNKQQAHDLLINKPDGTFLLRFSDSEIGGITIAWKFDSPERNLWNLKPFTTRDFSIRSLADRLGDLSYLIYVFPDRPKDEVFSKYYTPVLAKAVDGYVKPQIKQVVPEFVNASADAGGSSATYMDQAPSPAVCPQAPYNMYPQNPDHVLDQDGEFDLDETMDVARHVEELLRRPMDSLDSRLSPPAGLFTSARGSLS
Nature of the data set: Inhibition of STAT5 phosphorylation at Tyr694 residue in human MOLM-13 cells harboring FLT3-ITD mutant incubated for 4 hrs by Western blot analysis. The conditions noted are these: dose 0.01-3 µM. Type of data set: cell-based. An outline of the steps:
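Cells were exposed to the compound at a series of concentrations for 4 h, and whole-cell lysates were analysed by Western blot. MV4-11 cells were grown in IMDM with 10% FBS. MOLM13 and MOLM14 cells were grown in RPMI 1640 with 10% FBS. All cultures were kept at 37 °C with 5% CO2.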
Background: A western blot detects proteins with antibodies after separation by electrophoresis.

The nature of data set [6]: Clearance in Sprague-Dawley rat at 10 mg/kg, po. The class given is ADME, organism-based. The note with it: in vivo, read-out: CL(app) (converted). The method, boiled down: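 Sprague-Dawley rats dosed IV at 1 mg/kg or by oral gavage at 10 mg/kg. Parameters from plasma exposure: AUC(0-t), AUC(0-∞), MRT, T1/2, Tmax, Vz, CLz, Cmax. Values are mean ± SD from three animals.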

Data set [7] concerns MV4-11. As to the kind of experiment: Induction of apoptosis in human MV4-11 cells harboring FLT3-ITD mutant assessed as increase in cleaved caspase-3 level incubated for 24 hrs by Western blot analysis. The class given is functional, cell-based. The note with it: dose 0.1-3 µM.
The nature of data set [8]: Half life in Sprague-Dawley rat at 1 mg/kg, iv. The note with it: in vivo. The class given is ADME, organism-based. An outline of the steps: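 Sprague-Dawley rats were dosed either intravenously at 1 mg/kg or by oral gavage at 10 mg/kg. Plasma PK parameters were AUC(0-t), AUC(0-∞), MRT(0-t), T1/2, Tmax, Vz, CLz, Cmax and F%. Values are the mean ± SD of three independent animals.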

As a reminder, the GI50 is the concentration at which growth is held to half of that of the control. A word on the half-life: it is the time in which the quantity being followed falls by half. Low values mean fast loss, high ones slow loss. For the compound `CC(=O)Nc1cc(Oc2ccc(NC(=O)Cc3ccccc3C(F)(F)F)cc2)ncn1`, the results for the GI50 in data set [1] and in data set [2] were 0.082 µM and above 10 µM, respectively. For the same compound, the figures for the Activity entry in data set [3], in data set [4] and in data set [7] were “Non-Toxic”, 2.4% and “Dose-Dependent Effect”, respectively. Also, the inhibition entry in data set [5] is “Dose-Dependent Effect”. In addition, the CL/F in data set [6] was 0.4 L/h/kg. In data set [8], this compound gave a half-life of 1.3 h.

(Values after ChEMBL document CHEMBL5260841, “Discovery of N-(4-(6-Acetamidopyrimidin-4-yloxy)phenyl)-2-(2-(trifluoromethyl)phenyl)acetamide (CHMFL-FLT3-335) as a Potent FMS-like Tyrosine Kinase 3 Internal Tandem Duplication (FLT3-ITD) Mutant Selective Inhibitor for Acute Myeloid Leukemia” (J Med Chem, 2019).)
